Data on 36 compounds can be found in ChEMBL document CHEMBL4725305, “Optimizing the aryl-triazole of cjoc42 for enhanced gankyrin binding and anti-cancer activity” (Bioorg Med Chem Lett, 2020).

SMILES strings stand for the structures. pIC50: −log10 of the molar value. The source made the active and inactive calls. The calls are words filed in the database; no cut-off is given here.

Assay [1] addresses T1, 26S proteasome non-ATPase regulatory subunit 10 (Homo sapiens) (UniProt O75832).
T1 sequence (whole entry): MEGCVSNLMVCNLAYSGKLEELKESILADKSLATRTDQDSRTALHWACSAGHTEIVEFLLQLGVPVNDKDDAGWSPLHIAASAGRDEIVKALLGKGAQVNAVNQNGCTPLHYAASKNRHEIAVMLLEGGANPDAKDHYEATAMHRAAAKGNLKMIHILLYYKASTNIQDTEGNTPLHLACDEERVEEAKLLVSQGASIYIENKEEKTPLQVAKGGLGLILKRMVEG
The assay can be described thus: Binding affinity to gankyrin (unknown origin) assessed as increase in melting temperature at 300 uM by thermal shift assay. In outline: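 Gankyrin (20 μM) incubated with test compound at 300 μM in protein thermal shift assay; denaturation temperature (T_m) measured and ΔT_m taken relative to protein without ligand. Vehicle control 5% DMSO; cjoc42 at 300 μM as reference control. Each compound tested in triplicate.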

For another assay, the system named is Hep3B. Kind of assay: Cytotoxicity against human Hep3B cells assessed as reduction in cell viability incubated for 72 hrs by MTT assay. For orientation: Formazan colour is commonly taken as a measure of viable cells.
Assay [2] deals with T1, 26S proteasome non-ATPase regulatory subunit 10 (Homo sapiens). Kind of assay: Potency index, ratio of change in melting temperature of Cjoc42 to change in melting temperature of compound for binding affinity to gankyrin (unknown origin) assessed as increase in melting temperature at 300 uM by thermal shift assay. The method in brief: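 Gankyrin (20 μM) with compound at 300 μM in thermal shift assay, run in triplicate; ΔT_m of each compound compared with that of cjoc42 (300 μM) tested in parallel as positive control; 5% DMSO vehicle.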

The subject of the next assay is HepG2. Kind of assay: Cytotoxicity against human HepG2 cells assessed as reduction in cell viability incubated for 72 hrs by MTT assay. Type of assay: functional, cell-based. The conditions noted are these: HepG2, 72 h. The method in brief:
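Hep3B and HepG2 cells incubated 24 h before drug addition, then exposed to compound for 72 h at 37 °C, 5% CO2; proliferation read by MTT assay and IC50 derived; tested up to 100 μM.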

Another assay has as its system A549. Kind of assay: Cytotoxicity against human A549 cells assessed as reduction in cell viability incubated for 48 hrs by MTT assay. Type of assay: functional, cell-based. The note with it: A549, 48 h. The method in brief:
(§1)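 A549 and MDA-MB-231 cells incubated 24 h before drug addition, then exposed to compound for 48 h at 37 °C, 5% CO2; proliferation read by MTT assay and IC50 derived; tested up to 100 μM.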

Another assay has as its system MDA-MB-231. The assay can be described thus: Cytotoxicity against human MDA-MB-231 cells assessed as reduction in cell viability incubated for 48 hrs by MTT assay. It is filed as functional, cell-based. The note with it: MDA-MB-231, 48 h. In outline: as §1

Regarding `Cc1ccc(S(=O)(=O)OCCCc2cn(-c3ccc(C#N)cc3)nn2)cc1`, in assay [1], the result was inactive.

In the case of `Cc1ccc(S(=O)(=O)OCCCc2cn(-c3ccc(-c4ccccc4)cc3)nn2)cc1`, the outcome in assay [1] was inactive.

Consider `Cc1ccc(S(=O)(=O)OCCCc2cn(-c3ccccn3)nn2)cc1`, for which the result in assay [1] was inactive.

What is called pIC50 is −log10 of the IC50, conventionally taken in molar units. `COC(=O)c1ccc(-n2cc(CCCOS(=O)(=O)c3ccc(-c4ccccc4)cc3)nn2)cc1`: the pIC50 in the assay with Hep3B was 4.59.

For `N#Cc1cccc(-n2cc(CCCOS(=O)(=O)c3ccc(I)cc3)nn2)c1`, in assay [1], the outcome was inactive.

Take `Cc1ccc(S(=O)(=O)OCCCc2cn(-c3ccc(I)cc3)nn2)cc1`: the result in assay [1] was inactive.

For `CCc1ccc(-n2cc(CCCOS(=O)(=O)c3ccc(C)cc3)nn2)cc1`, the outcome in assay [1] was inactive.

Consider `Cc1ccc(S(=O)(=O)OCCCc2cn(-c3ccccc3F)nn2)cc1`, for which, in assay [1], the result was inactive.

For `Cc1ccc(S(=O)(=O)OCCCc2cn(-c3cccc(Br)c3)nn2)cc1`, the outcome in assay [1] was Active.

`CCc1cccc(-n2cc(CCCOS(=O)(=O)c3ccc(C)cc3)nn2)c1`: the outcome in assay [1] was Active.

Consider `Cc1ccc(S(=O)(=O)OCCCc2cn(-c3cccc(C#N)c3)nn2)cc1`, for which the outcome in assay [1] was Active. Further, in assay [2], the Ratio amounted to 6. In addition, the pIC50 in the assay with HepG2 is under 4.00; in the assay with A549 it was under 4.00; in the assay with MDA-MB-231, under 4.00; in the assay on Hep3B, 4.35.

As for `COC(=O)c1ccc(-n2cc(CCCOS(=O)(=O)c3ccc(C)cc3)nn2)cc1`, the pIC50 in the assay on HepG2, in the assay with A549, with MDA-MB-231 and in the assay with Hep3B was under 4.00 each time.

For the compound `Cc1ccc(S(=O)(=O)OCCCc2cn(-c3ccccc3C(F)(F)F)nn2)cc1`, the result in assay [1] was Active.

On to `COc1ccc(-n2cc(CCCOS(=O)(=O)c3ccc(C)cc3)nn2)cc1`, for which, in assay [1], the outcome was Active. For the same compound, the negative logarithm of the IC50 (pIC50) was under 4.00 in the assay with HepG2, 4.13 in the assay with A549, 4.14 with MDA-MB-231 and under 4.00 in the assay with Hep3B.

Consider `Cc1ccc(S(=O)(=O)OCCCc2cn(-c3ccc(F)cc3)nn2)cc1`, for which, in assay [1], the result was inactive.

As to `COc1ccc(-n2cc(CCCOS(=O)(=O)c3ccc(I)cc3)nn2)cc1`, in assay [1], the outcome was inactive.

Take `Cc1ccc(S(=O)(=O)OCCCc2cn(-c3cccc(F)c3)nn2)cc1`: in assay [1], the result was Active. Also, the Ratio in assay [2] came out at 5. The pIC50 in the assay on HepG2 was 4.21; with A549 it was under 4.00; in the assay on MDA-MB-231, under 4.00; in the assay with Hep3B, 4.09.

With `CCc1ccccc1-n1cc(CCCOS(=O)(=O)c2ccc(C)cc2)nn1`, the result in assay [1] was inactive.

Regarding `Cc1ccc(S(=O)(=O)OCCCc2cn(-c3ccccc3C#N)nn2)cc1`, in assay [1], the result was inactive.

In the case of `Cc1ccc(S(=O)(=O)OCCCc2cn(-c3cccnc3)nn2)cc1`, the outcome in assay [1] was inactive.

Regarding `Cc1ccc(S(=O)(=O)OCCCc2cn(-c3ccc(C(C)C)cc3)nn2)cc1`, in assay [1], the result was inactive.

Take `COc1cccc(-n2cc(CCCOS(=O)(=O)c3ccc(C)cc3)nn2)c1`: the outcome in assay [1] was Active.

For `Cc1ccc(S(=O)(=O)OCCCc2cn(-c3ccc(Cl)cc3)nn2)cc1`, the result in assay [1] was Active.

Regarding `Cc1ccc(S(=O)(=O)OCCCc2cn(-c3ccccc3-c3ccccc3)nn2)cc1`, the result in assay [1] was Active.

On to `COC(=O)c1ccccc1-n1cc(CCCOS(=O)(=O)c2ccc(C)cc2)nn1`, for which, in assay [1], the result was inactive.

Consider `Cc1ccc(S(=O)(=O)OCCCc2cn(-c3ccccc3C)nn2)cc1`, for which, in assay [1], the result was Active.

`N#Cc1cccc(-n2cc(CCCOS(=O)(=O)c3ccc(-c4ccccc4)cc3)nn2)c1`: the outcome in assay [1] was inactive.

As to `Cc1ccc(S(=O)(=O)OCCCc2cn(-c3ccncc3)nn2)cc1`, in assay [1], the outcome was inactive.

For the compound `COc1ccc(-n2cc(CCCOS(=O)(=O)c3ccc(-c4ccccc4)cc3)nn2)cc1`, the outcome in assay [1] was inactive.

Regarding `Cc1ccc(S(=O)(=O)OCCCc2cn(-c3cccc(C(F)(F)F)c3)nn2)cc1`, in assay [1], the outcome was Active.

Regarding `Cc1ccc(-n2cc(CCCOS(=O)(=O)c3ccc(C)cc3)nn2)cc1`, the result in assay [1] was Active. For the same compound, the Ratio in assay [2] came out at 3. Further, the pIC50 in the assay on HepG2 was under 4.00; with A549 it was 4.10; with MDA-MB-231, 4.44; in the assay on Hep3B, under 4.00.

For the compound `Cc1ccc(S(=O)(=O)OCCCc2cn(-c3cccc(C)c3)nn2)cc1`, the result in assay [1] was Active.

On to `COc1ccccc1-n1cc(CCCOS(=O)(=O)c2ccc(C)cc2)nn1`, for which the result in assay [1] was Active.

Consider `Cc1ccc(S(=O)(=O)OCCCc2cn(-c3nccs3)nn2)cc1`, for which the outcome in assay [1] was inactive.

For the compound `Cc1ccc(S(=O)(=O)OCCCc2cn(-c3ccc(Br)cc3)nn2)cc1`, the result in assay [1] was Active.

As to `Cc1ccc(S(=O)(=O)OCCCc2cn(-c3ccc(C(F)(F)F)cc3)nn2)cc1`, the outcome in assay [1] was Active. Moreover, the negative logarithm of the IC50 (pIC50) with HepG2 was 4.37; in the assay on A549 it was under 4.00; with MDA-MB-231 it was under 4.00; with Hep3B, 4.37.
